Each structure is given as a SMILES string. The source made the active and inactive calls. The calls are words filed in the database; no cut-off is given here.

For test [1], the target named is Survival motor neuron protein (Homo sapiens) (UniProt Q16637). Kind of test: Activation of SMN expressed in HEK293 cells assessed as concentration required to reach 50% of maximum luciferase signal by SMN2-promotor driven luciferase reporter gene assay. Type of test: cell-based. In outline: (§1)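 HEK-293 cells stably carrying the SMN2 reporter construct, kept in DMEM with 10% FCS, glutamax, pyruvate, pen/strep and 200 µg/mL hygromycin, and assayed without hygromycin. 2,000 cells/well were plated and adhered overnight at 37 °C, 5% CO2. Compounds were added as a 7-point titration, 50 µM to 25 nM final, in 0.46% DMSO, for 30–36 h. OneGlo luminescence was normalized to 4.5 mM sodium butyrate (100%) and DMSO (0%).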
(In general: In a reporter assay the amount or activity of a reporter protein is the signal.)

Test [2] has the same target. As to the kind of experiment: Activation of SMN expressed in HEK293 cells assessed as rate of induction by SMN2-promotor driven luciferase reporter gene assay relative to basal level. It is filed as cell-based. Set-up: concentration or dose not given beside the values. The essentials: as §1

Sequence of Survival motor neuron protein (Homo sapiens) (Q16637 whole entry): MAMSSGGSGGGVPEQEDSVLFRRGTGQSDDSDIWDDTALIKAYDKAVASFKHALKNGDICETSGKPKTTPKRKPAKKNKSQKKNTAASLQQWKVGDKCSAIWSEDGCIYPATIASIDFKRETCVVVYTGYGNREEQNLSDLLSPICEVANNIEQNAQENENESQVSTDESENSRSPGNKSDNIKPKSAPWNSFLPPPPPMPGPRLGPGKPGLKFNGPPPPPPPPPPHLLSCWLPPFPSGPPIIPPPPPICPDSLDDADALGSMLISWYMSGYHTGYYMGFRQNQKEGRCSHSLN

On to `CN(C)c1cccc(-c2cnc(N3CCC(C(N)=O)CC3)s2)c1`, for which the Activity in test [1] worked out at 0.039 µM; in test [2] it was 550%. `N#Cc1cccc(-c2csc(N3CCC(C(N)=O)CC3)n2)c1`: in test [1], the result was inactive. Consider `NC(=O)C1CCN(c2nc(-c3ccccc3[N+](=O)[O-])cs2)CC1`, for which the result in test [1] was inactive. Regarding `CC(C)(C)c1ccc(-c2csc(N3CCC(C(N)=O)CC3)n2)cc1`, the Activity was found to be 3.87 µM in test [1] and 243% in test [2]. `NC(=O)C1CCN(c2nc(-c3cccc(Cl)c3)cs2)CC1`: the Activity came to 12.2 µM in test [1] and 53% in test [2].

For `NC(=O)C1CCN(c2nc(-c3ccc(Cl)cc3)cs2)CC1`, the values for the Activity in test [1] and in test [2] were 2.44 µM and 381%, respectively. For `CN(C)c1cccc(-c2ccnc(N3CCC(C(N)=O)CC3)n2)c1`, in that order: 0.772 µM and 446%. Taken in the same sequence, the figures for `CCOc1ccc(-c2csc(N3CCC(C(N)=O)CC3)n2)cc1` were 3.87 µM and 212%. Taken in the same sequence, the figures for `NC(=O)C1CCN(c2nc(-c3ccc4c(c3)OCC4)cs2)CC1` were 12.2 µM and 401%. With `Brc1ccc(-c2csc(N3CCNCC3)n2)cc1`, the Activity was 24.4 µM in test [1] and -97% in test [2]. Regarding `Cc1cccc(-c2csc(N3CCC(C(N)=O)CC3)n2)c1`, the Activity in test [1] came out at 30.7 µM; in test [2] it was 187%. As to `CN(C)C(=O)C1CCN(c2nc(-c3ccc(Br)cc3)cs2)CC1`, the figures for the Activity in test [1] and in test [2] were 30.8 µM and 43%, respectively. Taken in the same sequence, the figures for `CC(=O)c1ccc(-c2csc(N3CCC(C(N)=O)CC3)n2)cc1` were 12.2 µM and 130%. Regarding `O=C(C1CCN(c2nc(-c3ccc(Br)cc3)cs2)CC1)N1CCNCC1`, the result in test [1] was inactive. As for `NC(=O)C1CCN(c2nccc(-c3ccc(Br)cc3)n2)CC1`, the Activity in test [1] amounted to 0.387 µM; in test [2] it was 387%. Taken in the same sequence, the figures for `NC(=O)C1CCN(c2nccc(-c3ccc4c(c3)OCCCO4)n2)CC1` were 1.54 µM and 234%.

In the case of `Cc1ccc(-c2csc(N3CCC(C(N)=O)CC3)n2)cc1`, the Activity in test [1] is 1.22 µM; in test [2], 439%.

As to `O=C(NCCc1ccccc1)C1CCN(c2nc(-c3ccc(Br)cc3)cs2)CC1`, the Activity in test [1] is 6.13 µM; in test [2], 32%. Consider `N#Cc1ccccc1-c1csc(N2CCC(C(N)=O)CC2)n1`, for which, in test [1], the result was inactive. The same measure, in the same setting: in the case of `CS(=O)(=O)c1ccc(-c2csc(N3CCC(C(N)=O)CC3)n2)cc1` it was “inactive”. Regarding `CCOC(=O)C1CCN(c2ncc(-c3ccc4c(c3)OCCCO4)s2)CC1`, the Activity in test [1] turned out to be 0.031 µM; in test [2] it was 320%.

For the molecule `NC(=O)N1CCN(c2nc(-c3ccc(Br)cc3)cs2)CC1`, the Activity was 12.2 µM in test [1] and 89% in test [2]. Take `CC(C(=O)O)c1ccc(N2Cc3ccccc3C2=O)cc1` (stereo unspecified): in test [1], the Activity was more than 1 µM. Still for that read-out and setting: the value for `NC(=O)C1CCN(c2nc(-c3cccnc3)cs2)CC1` was “inactive”.

Turning to `NC(=O)C1CCN(c2nc(-c3ccccc3Br)cs2)CC1`, in test [1], the outcome was inactive. The same measure, in the same setting: the value for `NC(=O)C1CCN(c2nc(-c3cc4ccccc4o3)cs2)CC1` was 15.4 µM. With `NC(=O)C1CCN(c2ncc(-c3cccc(N4CCOCC4)c3)s2)CC1`, the Activity in test [1] came to 2.44 µM; in test [2], 275%. As to `N#Cc1ccc(-c2csc(N3CCC(C(N)=O)CC3)n2)cc1`, the Activity in test [1] came to 9.72 µM; in test [2], 49%. Taken in the same sequence, the figures for `CC(=O)N1CCN(c2nc(-c3ccc(Br)cc3)cs2)CC1` were 3.07 µM and 234%.

As for `NC(=O)C1CCN(c2ncc(-c3ccc4c(c3)OCO4)s2)CC1`, the Activity was found to be 0.049 µM in test [1] and 590% in test [2]. For `c1c[nH]c(C2CCN(c3ncc(-c4ccc5c(c4)OCCCO5)s3)CC2)n1`, in that order: 2.44 µM and 129%. Turning to `CC(C)(C)OC(=O)NC1CCN(c2nc(-c3ccc(Br)cc3)cs2)CC1`, the result in test [1] was inactive. Still for that read-out and setting: in the case of `O=C(NCc1ccccc1)C1CCN(c2nc(-c3ccc(Br)cc3)cs2)CC1` it was “inactive”. Take `NC(=O)C1CCN(c2ncc(-c3cccc(N4CCCC4)c3)s2)CC1`: the Activity turned out to be 0.387 µM in test [1] and 685% in test [2]. On to `CS(=O)(=O)N1CCN(c2nc(-c3ccc(Br)cc3)cs2)CC1`, for which the result in test [1] was inactive. With `O=S(=O)(c1ccccc1)N1CCN(c2nc(-c3ccc(Br)cc3)cs2)CC1`, the result in test [1] was inactive. For the molecule `NC(=O)C1CCN(c2nnc(-c3ccc(Br)cc3)s2)CC1`, the outcome in test [1] was inactive.

In the case of `CN(C)c1ccc(-c2csc(N3CCC(C(N)=O)CC3)n2)cc1`, the Activity in test [1] was determined as 30.7 µM; in test [2], 64%.

For the molecule `NC(=O)C1CCN(c2nccc(Cl)n2)CC1`, the outcome in test [1] was inactive. The same measure, in the same setting: the value for `CS(=O)(=O)c1cccc(-c2csc(N3CCC(C(N)=O)CC3)n2)c1` was “inactive”.

Take `CC(=O)Nc1ccc(-c2csc(N3CCC(C(N)=O)CC3)n2)cc1`: the result in test [1] was inactive. Same read-out and setting: in the case of `NC(=O)C1CCN(c2nc(-c3ccc(OCc4ccccc4)cc3)cs2)CC1` it was “inactive”. Still for that read-out and setting: in the case of `NC(=O)C1CCN(c2nc(-c3cccc(N)c3)cs2)CC1` it was “inactive”. Still for that read-out and setting: in the case of `Brc1ccc(-c2csc(N3CCOCC3)n2)cc1` it was “inactive”. As for `O=C(c1ccco1)N1CCN(c2nc(-c3ccc(Br)cc3)cs2)CC1`, the outcome in test [1] was inactive. Still for that read-out and setting: in the case of `COc1ccccc1-c1csc(N2CCC(C(N)=O)CC2)n1` it was “inactive”; in that of `CC(=O)C1CCN(c2ncc(-c3ccc4c(c3)OCCCO4)s2)CC1`, “inactive”. Same read-out and setting: in the case of `NC(=O)C1CCN(c2nc(-c3cccc4ccccc34)cs2)CC1` it was “inactive”. On the same count and under the same terms, in the case of `Cc1cnc(N2CCC(C(N)=O)CC2)nc1-c1cccc(N(C)C)c1` it was “inactive”; in that of `NC(=O)C1CCN(c2nc(-c3ccc(N)cc3)cs2)CC1`, “inactive”; in that of `O=C(NCCCc1ccccc1)C1CCN(c2nc(-c3ccc(Br)cc3)cs2)CC1`, “inactive”. `Cc1noc(C)c1-c1csc(N2CCC(C(N)=O)CC2)n1`: the result in test [1] was inactive.

Regarding `CS(=O)(=O)c1ccccc1-c1csc(N2CCC(C(N)=O)CC2)n1`, the result in test [1] was inactive. Still for that read-out and setting: the value for `NC(=O)C1CCN(c2nc(-c3ccc(N4CCCCC4)nc3)cs2)CC1` was 6.13 µM.

`NC(=O)C1CCN(c2nc(-c3cccc(C(F)(F)F)c3)cs2)CC1`: in test [1], the Activity came to 3.87 µM. Same read-out and setting: the value for `NC(=O)C1CCN(c2ncc(Br)s2)CC1` was “inactive”; that for `NC(=O)C1CCN(c2ncc(Br)cn2)CC1` was “inactive”.

For the molecule `NC(=O)C1CCN(c2nc(-c3ccccc3C(F)(F)F)cs2)CC1`, in test [1], the outcome was inactive. In the case of `O=C(NCCCCc1ccccc1)C1CCN(c2nc(-c3ccc(Br)cc3)cs2)CC1`, the result in test [1] was inactive.

Turning to `O=C(c1ccccc1)N1CCN(c2nc(-c3ccc(Br)cc3)cs2)CC1`, the outcome in test [1] was inactive. On the same count and under the same terms, in the case of `CN(C)c1ccccc1-c1csc(N2CCC(C(N)=O)CC2)n1` it was “inactive”; in that of `NC(=O)C1CCN(c2nc(-c3ccccc3-c3ccccc3)cs2)CC1`, “inactive”.

Source of the values: ChEMBL document CHEMBL1821687, “Discovery, synthesis, and biological evaluation of novel SMN protein modulators” (J Med Chem, 2011).
